An excerpt weighted towards active compounds, which were near 3.1% of everything screened.
KCNQ1 inh: human KCNQ1 channel inhibition | P51787 | CHO-K1 KCNQ1, FluxOR thallium flux fluorescence; hits give high values | B-score at 10 µM | 310,000 tested, 1.3% active | AID 2642;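 active = compounds whose thallium flux B-score, printed positive for inhibition, exceeds three library SD while starting fluorescence stays within three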;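 note: channel opened by potassium depolarization with thallium stimulus after 20 min compound exposure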
KCNQ1 act: potentiates or activates the human KCNQ1 potassium channel | CHO-K1 KCNQ1, thallium flux FluxOR fluorescence; hits give high values | B-score at 10 µM | 310,000 tested, 0.35% active | AID 2648;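 active = fluorescence ratio B-score, a plate-corrected score, at least three library SD, with initial intensity B-score within 5 SD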
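System: Stable KCNQ1 CHO-K1 line | Incubation: 90 min dye loading and 20 min compound exposure, both at room temperature | Measure: Ratio B score | Medium: Assay buffer for compound exposure, DMSO matched across wells | Compound dosing: Single-concentration screen | Probe or stimulus: K+/Tl+ depolarizing stimulus | Measured by: Kinetic FluxOR fluorescence, 10 s baseline plus 110 s post-stimulus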
hERG protect: hERG (human) protection from proarrhythmic block; Q12809; CHO-hERG, FluxOR thallium flux, dofetilide IC70 present; activation (rescue from dofetilide block), less the hit threshold, % at 10 µM; 310,000 tested, 0.51% active; AID 1511;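 active = activation above the mean of controls blocked by dofetilide plus 5 SD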;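 note: thallium influx through hERG after potassium depolarization seen as dye fluorescence rise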
KCNK3 block: human KCNK3 channel inhibition, primary screen; CHO-KCNK3 thallium flux, FluxOR fluorescence; hits give low values; 340,000 tested, 0.84% active; O14649; B-score at 10 µM; AID 602410;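 active = B-score under library mean minus 4 SD, starting fluorescence ratio at most library mean plus 5 SD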;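 note: more negative B-score means stronger inhibition of thallium flux through KCNK3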
KCNK9 inh: human KCNK9 channel inhibition; Q9NPC2; HEK293 KCNK9, FluxOR thallium flux fluorescence; hits give low values; 310,000 tested, 1.2% active; B-score at 10 µM;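 active = ratio B-score over 3 SD below the library mean, with starting fluorescence within 5 SD of its mean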;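 note: negative B-score means less thallium flux so channel inhibition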
Target sequence (Q9NPC2 whole entry, looked up): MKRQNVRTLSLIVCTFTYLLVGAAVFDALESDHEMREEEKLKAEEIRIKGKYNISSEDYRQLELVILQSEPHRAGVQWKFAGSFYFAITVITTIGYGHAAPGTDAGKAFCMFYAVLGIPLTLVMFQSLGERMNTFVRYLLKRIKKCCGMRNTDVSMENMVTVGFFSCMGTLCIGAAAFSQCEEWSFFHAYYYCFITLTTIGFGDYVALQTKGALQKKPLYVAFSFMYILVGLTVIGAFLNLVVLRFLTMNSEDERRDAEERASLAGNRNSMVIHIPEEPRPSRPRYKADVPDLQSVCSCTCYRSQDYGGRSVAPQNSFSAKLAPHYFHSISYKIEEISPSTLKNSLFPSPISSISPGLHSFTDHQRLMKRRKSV
Large screens that a line does not name were inactive; ! = not active in a repeat.

O=S(=O)(c1ccc(Br)s1)N1CCN(CCOc2ccccc2)CC1	none (no result: KCNQ1 inh, KCNQ1 act, hERG protect, KCNK9 inh)
OC(c1ccccc1)(c1ccccc1)c1nccc2ccccc12	KCNK3 block -10 (no result: KCNQ1 inh, KCNQ1 act, hERG protect, KCNK9 inh)
Cc1sc2ncnc(NCC(O)c3ccc([N+](=O)[O-])cc3)c2c1C (stereo unspecified)	KCNQ1 inh 9
CC(C)CNC(=S)N1CCN(C(c2ccccc2)c2ccccc2)CC1	none
CCN1/C(=C/C=C/c2oc3ccc4ccccc4c3[n+]2CC)Oc2ccc3ccccc3c21	KCNQ1 inh 10 (no result: KCNK3 block)
O=C(NCC1OCCc2ccccc21)c1cc(COc2c(F)cccc2F)on1 (stereo unspecified)	none
O=C(COc1ccc([N+](=O)[O-])cc1)NNC(=S)NC(=O)c1ccc(Br)cc1	KCNQ1 inh 7
Cc1oc2c(cc(NS(=O)(=O)c3ccc4c5c(cccc35)C(=O)N4)c3ccccc32)c1C(=O)OC(C)C	KCNK9 inh -7.6
CCCc1ccc(S(=O)(=O)N(C)S(=O)(=O)c2ccc(F)cc2)cc1	KCNK9 inh -6.7
Cc1c(C(=O)Nc2ccc(F)c(F)c2)oc2ccc(S(=O)(=O)N3CCCCC3)cc12	KCNK3 block -10
Cc1c(C(=O)N2CCCCC2)c(S(=O)(=O)N2c3ccccc3CC2C)c(C)n1C (stereo unspecified)	none
CCOC(=O)CSc1nc2c([nH]c3ccccc32)c(=O)n1C	hERG protect 6.7
CCn1cc(CN2CCC(n3nccc3NC(=O)CCc3ccccc3)CC2)cn1	none
Cn1nc(-c2ccc(Cl)cc2)nc2c(=O)n(C)c(=O)nc1-2	KCNQ1 act 9 (no result: KCNK3 block)
CCn1c(SCC(=O)NC(=O)NCc2ccco2)nc2sc(C)c(C)c2c1=O	KCNQ1 act 12, hERG protect 9.2
O=C1CC(=O)C(n2cncn2)C(c2ccc(Cl)cc2)C1 (stereo unspecified)	none
O=C(CN1C(=O)S/C(=C\c2ccccc2)C1=O)Nc1cc([N+](=O)[O-])ccc1O	KCNQ1 inh 8
CCOC(=O)C1=C(c2ccccc2)OC(N)=C(C#N)C1c1ccc(Br)s1 (stereo unspecified)	KCNK9 inh -7.3
Cc1ccc(S(=O)(=O)N2CCN(C(=O)COC(=O)c3ccc(Br)o3)CC2)c(C)c1	none
COCC1CCCN(C(=O)c2cc(COc3ccc4ncccc4c3)on2)C1 (stereo unspecified)	KCNQ1 inh 6
CCN(CC)c1ccc2cc(S(=O)(=O)c3ccc(Cl)cc3)c(=O)oc2c1	KCNQ1 inh 10
CCOC(=O)/C(=C/C=C1\Sc2cc(C)c(C)cc2N1CC)C(C)=O	KCNQ1 inh 13
Cc1nc2ccccc2c2oc(C(=O)Nc3ccc(C(C)C)cc3)cc12	KCNQ1 inh 9
CCOC(=O)C1=C(C)N=c2s/c(=C\c3ccc(OCC(=O)O)cc3)c(=O)n2C1c1ccc(Cl)cc1 (stereo unspecified)	KCNQ1 inh 7
CCOC(=O)C1=NN(C(=O)c2ccccc2)C(O)(c2ccc(C)cc2)C1 (stereo unspecified)	hERG protect 7.4
COc1ccccc1-c1sc2cc3c(cc2c1C#Cc1cncn1C)OCO3	none (no result: KCNQ1 inh, KCNQ1 act, hERG protect, KCNK9 inh)
COCCNC(=O)/C(C#N)=C1\N=C(NC(=O)c2cccs2)c2ccccc21	none
COc1ccc(NC(=S)N2CCC(NC(=O)c3ccco3)CC2)cc1	none
COC(=O)c1c(NC(=O)c2cccc(S(=O)(=O)N3CCN(C)CC3)c2)sc(C)c1C	none
O=C(COc1ccccc1C(=O)Nc1ccccc1)c1ccc(F)cc1	none
Cc1cccc(C(=O)NC(=S)NNC(=O)COc2c(C)cccc2C)c1	KCNQ1 act 13, hERG protect 17
CCN(Cc1ccccc1)Cc1nc(CCc2ccccc2)no1	none
CCCCNC(=S)NC(=O)c1ccc([N+](=O)[O-])cc1	KCNQ1 act 10
O=c1sc2ccccc2n1COc1ccccc1	none (no result: KCNQ1 inh, KCNQ1 act, hERG protect, KCNK9 inh)
O=C(c1ccc(Cl)c(S(=O)(=O)N2CCc3ccccc32)c1)N1CCN(c2ccccc2O)CC1	none (no result: KCNQ1 inh, KCNQ1 act, hERG protect, KCNK9 inh)
COc1ccc(Cc2nc(C(=O)Nc3ccc(Cl)cc3)cs2)cc1	KCNK3 block -17.9
O=C1C=C(C2OC(CO)C(O)C2O)C(=O)N1 (stereo unspecified)	none (no result: KCNQ1 inh, KCNQ1 act, hERG protect, KCNK9 inh)
O=c1[nH]c(C2CCCCC2)nc2ccccc12	none
COc1ccc([C@@]2(C(C)C)ON(c3ccccc3C(F)(F)F)C2=O)cc1	none (no result: KCNQ1 inh, KCNQ1 act, hERG protect, KCNK9 inh)
N#Cc1ccccc1OCC(=O)OCC(=O)NC1CCS(=O)(=O)C1 (stereo unspecified)	none (no result: KCNQ1 inh, KCNQ1 act, hERG protect, KCNK9 inh)
CN(CC(=O)Nc1ccc(OC(F)(F)F)cc1)C(=O)/C=C/c1cc2c(cc1[N+](=O)[O-])OCO2	none (no result: KCNQ1 inh, KCNQ1 act, hERG protect, KCNK9 inh)
CCCCc1ccc(/C=C2\C(=O)c3ccccc3C(O)=C2C(=O)OCC)cc1	KCNQ1 act 9 (no result: KCNK3 block)
COc1ccc(S(=O)(=O)n2nc(OC(=O)c3ccccc3Br)cc2N)cc1	KCNK3 block -9.1
COC(=O)C1=C(C(=O)OC)[C@@H]2N(Cc3ccccc3)c3ccccc3[C@@]23C[C@@H](C(=O)OC)N(C(=O)C2CCC2)C3=N1	KCNK9 inh -7.7 (no result: KCNK3 block)
O=C(N/N=C/c1ccccn1)c1cccc(NC(=O)c2ccccc2Cl)c1	none
COc1ccc(C(=O)NC(=S)N(C)Cc2ccccc2)cc1Br	none
O=C(Nc1ccccc1NC(=O)c1ccccc1F)c1ccccc1F	none
COc1ccc(Nc2c(-c3ccc(C)cc3)nc3cnccn23)cc1	none
CCOC(=O)[C@@H]1[C@H]2COc3ccccc3[C@H]2N2C(=O)N(c3cccc(C)c3)C(=O)[C@]12C	none (no result: KCNQ1 inh, KCNQ1 act, hERG protect, KCNK9 inh)
O=C(Nc1cccc(Cl)c1)Nc1cnccn1	none
CCOc1ccc2[nH]c(=O)c(CN(CCN3CCCC3)C(=S)Nc3ccccc3OCC)cc2c1	KCNQ1 act 10
S=c1nc(C2CC2)[nH]c2ccccc12	KCNQ1 act 29, hERG protect 20
O=C(COc1ccc2ccc(=O)oc2c1)Nc1cccc(S(=O)(=O)N2CCCCC2)c1	none (no result: KCNQ1 inh, KCNQ1 act, hERG protect, KCNK9 inh)
Cc1cc(OCC(=O)NNC(=S)NC(=O)c2ccc(Br)o2)ccc1Cl	KCNQ1 act 33
CCOC(=O)Nc1ccc(C(=O)Oc2ccccc2)c(O)c1	none
O=C(Nc1ncc([N+](=O)[O-])s1)c1cccs1	KCNQ1 inh 6!
Cn1c(-c2c(N)n(C3CCCC3)c3nc4ccccc4nc23)nc2ccccc21	KCNK3 block -11
CN1CC(=O)N(CC(=O)Nc2ccc(Cl)c(C(F)(F)F)c2)C1=O	hERG protect 4.6
O=C(NCCc1ccc(Cl)cc1)C1CCN(C(=O)c2ccc(F)cc2)CC1	none
C=C1CCN(c2ccc(C(=O)NCc3ccc(OC)cc3)cc2[N+](=O)[O-])CC1	none
COC(=O)C1CN(S(=O)(=O)c2ccccc2)CCN1S(=O)(=O)c1ccccc1 (stereo unspecified)	KCNK9 inh -7.3
COc1ccc2c(c1)c(C(=O)N/N=C/c1ccc(OC)c(OC)c1)c(C)n2C	none
Cn1cnnc1Sc1ccc(C(=O)NCCC(c2ccccc2)c2ccccc2)cc1[N+](=O)[O-]	KCNQ1 inh 10
CCOC(=O)c1sc2nc(C)[nH]c(=S)c2c1C	KCNQ1 act 40
O=C(CN(C(=O)CCC(=O)Nc1nccs1)c1ccc2c(c1)OCO2)NCc1ccccc1	none
O=C(c1ccco1)N1CCN(C2c3ccccc3-c3ccccc32)CC1	none
O=C(C[C@H]1C/C=C\CC[C@@H](Cc2ccc(F)cc2)C(=O)O[C@H](c2ccccc2)CNC1=O)N[C@H](CO)Cc1ccccc1	none (no result: KCNQ1 inh, KCNQ1 act, hERG protect, KCNK9 inh)
